Results: ChEMBL document CHEMBL4402566, “2-Substituted α,β-Methylene-ADP Derivatives: Potent Competitive Ecto-5'-nucleotidase (CD73) Inhibitors with Variable Binding Modes” (J Med Chem, 2020)
Active and inactive are the calls of the source. No cut-off for these calls is given here.

Columns and labels:
5'-nucleotidase [1] = target: T1, 5'-nucleotidase (Rattus norvegicus, UniProt P21588); test: Inhibition of purified recombinant soluble rat CD73 expressed in Sf9 cells [3H]AMP as substrate incubated for 25 mins by scintillation counting method
T1 sequence (P21588 whole entry): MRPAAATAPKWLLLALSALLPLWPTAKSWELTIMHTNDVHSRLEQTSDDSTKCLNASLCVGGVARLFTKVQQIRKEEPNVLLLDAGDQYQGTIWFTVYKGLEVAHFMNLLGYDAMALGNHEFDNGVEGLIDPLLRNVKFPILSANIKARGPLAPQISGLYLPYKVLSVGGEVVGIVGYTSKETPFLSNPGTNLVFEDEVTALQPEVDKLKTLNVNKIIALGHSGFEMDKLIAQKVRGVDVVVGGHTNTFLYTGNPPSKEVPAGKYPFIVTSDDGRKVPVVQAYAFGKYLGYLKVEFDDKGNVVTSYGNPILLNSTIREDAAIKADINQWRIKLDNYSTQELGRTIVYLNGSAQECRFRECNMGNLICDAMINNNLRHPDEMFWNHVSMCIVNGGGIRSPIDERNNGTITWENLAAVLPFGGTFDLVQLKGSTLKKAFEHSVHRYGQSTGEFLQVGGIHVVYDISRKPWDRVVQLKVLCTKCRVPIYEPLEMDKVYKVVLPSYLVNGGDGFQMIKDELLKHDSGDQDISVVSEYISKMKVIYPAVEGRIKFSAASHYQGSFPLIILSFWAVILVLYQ
Procedure, shortened: (§1)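 Radiometric CD73 assay in 25 mM Tris, 140 mM NaCl, 25 mM NaH2PO4, pH 7.4. Enzyme per vial: rat CD73 1.63 ng, human CD73 0.365 ng, MDA-MB-231 membranes 7.4 ng protein. […] 25 min at 37 °C, shaking. Stopped with cold LaCl3/sodium acetate pH 4.0 to precipitate substrate. Filtrate counted by scintillation. Full curves; Ki from IC50 via Cheng–Prusoff.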

5'-nucleotidase [2] = target: T2, 5'-nucleotidase (Homo sapiens, UniProt P21589); test: Inhibition of purified recombinant soluble human CD73 expressed in Sf9 cells [3H]AMP as substrate incubated for 25 mins by scintillation counting method; procedure, shortened: as §1
T2 sequence (P21589 whole entry): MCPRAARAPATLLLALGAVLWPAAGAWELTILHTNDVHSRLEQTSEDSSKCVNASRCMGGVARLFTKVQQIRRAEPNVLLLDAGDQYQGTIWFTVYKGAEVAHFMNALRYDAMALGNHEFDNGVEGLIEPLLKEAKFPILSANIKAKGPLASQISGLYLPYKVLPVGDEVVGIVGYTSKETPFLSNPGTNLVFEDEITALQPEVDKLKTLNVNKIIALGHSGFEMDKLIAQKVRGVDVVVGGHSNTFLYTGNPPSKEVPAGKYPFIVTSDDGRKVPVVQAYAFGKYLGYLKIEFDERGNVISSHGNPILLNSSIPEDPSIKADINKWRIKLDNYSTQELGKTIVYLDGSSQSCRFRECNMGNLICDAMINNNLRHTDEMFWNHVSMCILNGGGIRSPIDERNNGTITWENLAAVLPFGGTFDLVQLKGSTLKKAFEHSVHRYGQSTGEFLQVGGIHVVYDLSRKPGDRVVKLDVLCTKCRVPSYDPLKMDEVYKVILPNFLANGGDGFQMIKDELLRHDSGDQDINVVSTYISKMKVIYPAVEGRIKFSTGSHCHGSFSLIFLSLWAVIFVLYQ

5'-nucleotidase [3] = target: T2, 5'-nucleotidase; test: Inhibition of native CD73 in human MDA-MB-231 cell membrane preparations [3H]AMP as substrate incubated for 25 mins by scintillation counting method; assay type: cell membranes; procedure, shortened: as §1
[4] = Selectivity index, ratio of Ki for inhibition of purified recombinant soluble rat CD73 expressed in Sf9 cells to Ki for inhibition of purified recombinant soluble human CD73 expressed in Sf9 cells
[5] = target: P2Y purinoceptor 1 (Homo sapiens) (UniProt P47900); test: Activation of recombinant human P2Y1 receptor expressed in human 1321N1 cells assessed as stimulation of calcium mobilization at 10 uM by fluorescence based assay; assay type: functional, cell-based
Sequence of P2Y purinoceptor 1 (Homo sapiens) (P47900 whole entry): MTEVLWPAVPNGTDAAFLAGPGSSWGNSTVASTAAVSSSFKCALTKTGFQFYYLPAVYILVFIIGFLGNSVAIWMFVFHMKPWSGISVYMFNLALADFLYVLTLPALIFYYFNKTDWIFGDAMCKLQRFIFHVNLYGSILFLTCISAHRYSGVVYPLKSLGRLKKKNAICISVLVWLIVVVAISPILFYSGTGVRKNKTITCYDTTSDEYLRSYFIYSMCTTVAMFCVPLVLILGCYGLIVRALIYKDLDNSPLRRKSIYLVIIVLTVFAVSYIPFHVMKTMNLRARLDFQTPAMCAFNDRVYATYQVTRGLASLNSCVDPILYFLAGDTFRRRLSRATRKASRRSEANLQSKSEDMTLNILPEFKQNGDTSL

[6] = Metabolic stability in human blood plasma assessed as compound degradation at 200 uM incubated for 5 hrs at 37 degC by LC-MS analysis; assay type: ADME, cell-free; details: read-out: Drug degradation
Procedure, shortened: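 Human plasma from healthy donors added to aqueous compound solution, 200 μM final. Incubated at 37 °C for 5 h. Supernatants analysed by LC-MS as percentage of compound remaining over time. Three separate experiments, each in duplicate.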

[7] = target: P2Y purinoceptor 12 (Homo sapiens) (UniProt Q9H244); test: Activation of recombinant human P2Y12 receptor expressed in CHOK1 cells assessed as stimulation of beta-arrestin recruitment at 10 uM incubated for 90 mins by luminescence based assay
Sequence of P2Y purinoceptor 12 (Homo sapiens) (Q9H244 whole entry): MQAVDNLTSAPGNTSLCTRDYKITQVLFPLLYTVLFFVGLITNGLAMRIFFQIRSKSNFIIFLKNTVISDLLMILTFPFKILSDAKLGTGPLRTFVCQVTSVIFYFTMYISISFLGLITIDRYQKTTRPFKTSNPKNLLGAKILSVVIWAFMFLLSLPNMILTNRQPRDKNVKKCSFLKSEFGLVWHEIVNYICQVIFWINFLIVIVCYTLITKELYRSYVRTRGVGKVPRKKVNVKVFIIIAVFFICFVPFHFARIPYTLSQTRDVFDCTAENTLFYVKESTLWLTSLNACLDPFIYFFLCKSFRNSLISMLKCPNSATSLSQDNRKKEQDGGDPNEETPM

[8] = Metabolic stability in rat liver microsomes assessed as compound degradation at 200 uM after 30 mins in presence of NADPH regenerative system at 37 degC by LC-MS analysis; assay type: ADME, Microsome; details: read-out: Drug degradation
Procedure, shortened: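 Rat liver microsomes (2 mg) incubated with compound at 200 μM in 2 mL at 37 °C for various times. Stopped with ice-cold acetonitrile and centrifuged. Supernatant analysed by LC-MS as percentage remaining. Three separate experiments in duplicate.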

[9] = target: T3, Ectonucleotide pyrophosphatase/phosphodiesterase family member 3 (Homo sapiens) (UniProt O14638); test: Inhibition of human recombinant NPP3 at 10 uM using p-nitrophenyl thymidine monophosphate substrate incubated for 30 mins by colorimetry
T3 sequence (whole entry): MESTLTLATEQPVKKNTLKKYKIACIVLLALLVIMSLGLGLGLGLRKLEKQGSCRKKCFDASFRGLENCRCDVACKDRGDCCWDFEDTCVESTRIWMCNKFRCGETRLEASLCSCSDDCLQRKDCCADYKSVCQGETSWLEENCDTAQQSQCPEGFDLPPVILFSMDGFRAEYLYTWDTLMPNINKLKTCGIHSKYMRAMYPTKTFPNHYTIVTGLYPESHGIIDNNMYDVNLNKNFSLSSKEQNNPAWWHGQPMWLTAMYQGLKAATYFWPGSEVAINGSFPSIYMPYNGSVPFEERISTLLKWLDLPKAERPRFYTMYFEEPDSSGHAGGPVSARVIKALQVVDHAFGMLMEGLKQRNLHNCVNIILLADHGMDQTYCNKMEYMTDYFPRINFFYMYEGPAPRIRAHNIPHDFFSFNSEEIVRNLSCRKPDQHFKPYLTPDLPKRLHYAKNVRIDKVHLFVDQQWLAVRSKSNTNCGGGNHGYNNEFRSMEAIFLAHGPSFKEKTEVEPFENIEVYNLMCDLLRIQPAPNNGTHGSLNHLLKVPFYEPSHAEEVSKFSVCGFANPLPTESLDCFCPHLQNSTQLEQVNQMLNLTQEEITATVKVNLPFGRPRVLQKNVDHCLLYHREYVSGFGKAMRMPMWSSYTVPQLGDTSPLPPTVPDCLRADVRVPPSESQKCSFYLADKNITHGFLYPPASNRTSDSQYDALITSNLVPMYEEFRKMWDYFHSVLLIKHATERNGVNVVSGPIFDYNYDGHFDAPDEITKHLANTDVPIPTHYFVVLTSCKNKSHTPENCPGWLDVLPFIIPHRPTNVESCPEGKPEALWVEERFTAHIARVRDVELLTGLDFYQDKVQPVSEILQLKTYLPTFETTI

Autotaxin (Homo sapiens) = Autotaxin (Homo sapiens) (UniProt Q13822); test: Inhibition of human recombinant NPP2 at 10 uM using p-nitrophenyl thymidine monophosphate substrate incubated for 30 mins by colorimetry
[10] = Drug metabolism in rat liver microsomes at 200 uM after 2 hrs in presence of NADPH regenerative system at 37 degC by LC-MS analysis; assay type: ADME, Microsome; details: read-out: Drug metabolism
[11] = target: T4, Ectonucleotide pyrophosphatase/phosphodiesterase family member 1 (Homo sapiens) (UniProt P22413); test: Inhibition of human recombinant NPP1 at 10 uM using p-nitrophenyl thymidine monophosphate substrate incubated for 30 mins by colorimetry
T4 sequence (whole entry): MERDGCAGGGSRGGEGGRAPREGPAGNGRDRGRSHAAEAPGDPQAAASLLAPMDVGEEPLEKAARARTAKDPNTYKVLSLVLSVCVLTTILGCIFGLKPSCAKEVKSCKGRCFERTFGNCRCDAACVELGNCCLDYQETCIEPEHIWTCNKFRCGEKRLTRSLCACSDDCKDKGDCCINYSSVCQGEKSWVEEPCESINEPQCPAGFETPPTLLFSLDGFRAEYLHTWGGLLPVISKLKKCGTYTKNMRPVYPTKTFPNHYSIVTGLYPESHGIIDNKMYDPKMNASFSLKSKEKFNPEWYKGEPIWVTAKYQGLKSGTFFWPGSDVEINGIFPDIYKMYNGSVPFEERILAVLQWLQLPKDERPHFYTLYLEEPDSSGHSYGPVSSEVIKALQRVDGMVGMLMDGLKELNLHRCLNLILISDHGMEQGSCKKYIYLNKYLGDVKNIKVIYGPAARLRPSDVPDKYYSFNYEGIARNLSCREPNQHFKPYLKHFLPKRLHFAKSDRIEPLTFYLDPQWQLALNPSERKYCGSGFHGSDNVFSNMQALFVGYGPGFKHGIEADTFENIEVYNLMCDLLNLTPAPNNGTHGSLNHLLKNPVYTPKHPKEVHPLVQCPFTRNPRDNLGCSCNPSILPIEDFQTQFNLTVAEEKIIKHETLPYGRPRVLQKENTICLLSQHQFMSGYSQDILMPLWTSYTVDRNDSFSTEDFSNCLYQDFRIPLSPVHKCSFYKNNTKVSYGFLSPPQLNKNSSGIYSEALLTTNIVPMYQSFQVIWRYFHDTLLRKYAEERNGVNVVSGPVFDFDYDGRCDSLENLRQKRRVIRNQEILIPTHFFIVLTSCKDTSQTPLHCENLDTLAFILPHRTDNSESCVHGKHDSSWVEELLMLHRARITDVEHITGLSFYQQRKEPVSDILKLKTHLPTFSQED

[12] = Metabolic stability in rat liver microsomes assessed as intact compound level at 200 uM after 2 hrs in presence of NADPH regenerative system at 37 degC by LC-MS analysis; assay type: ADME, Microsome; details: read-out: Stability
5'-nucleotidase [13] = target: T1, 5'-nucleotidase; test: Inhibition of rat CD73
Procedure, shortened: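 Recombinant soluble rat CD73 expressed in Sf9 insect cells (1.63 ng per vial). Buffer was 25 mM Tris, 140 mM NaCl, 25 mM NaH2PO4, pH 7.4. […] Stopped with LaCl3/sodium acetate pH 4.0 to precipitate unreacted substrate, then filtered; adenosine in the filtrate counted by scintillation. Ki derived from IC50 by Cheng–Prusoff.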

5'-nucleotidase [14] = target: T2, 5'-nucleotidase; test: Inhibition of human CD73

| SMILES | Ki (5'-nucleotidase [1]) | Ki (5'-nucleotidase [2]) | Ki (5'-nucleotidase [3]) | Activity [5] | Activity [7] | inhibition [9] | inhibition (Autotaxin (Homo sapiens)) | inhibition [11] | further results |
| --- | --- | --- | --- | --- | --- | --- | --- | --- | --- |
| Nc1nc2c(ncn2[C@@H]2O[C@H](COP(=O)(O)CP(=O)(O)O)[C@@H](O)[C@H]2O)c(=O)[nH]1 [PHOSPHOMETHYLPHOSPHONIC ACID GUANOSYL ESTER] | 1110 nM | 410 nM | 255 nM |  |  |  |  |  |  |
| NNc1nc(N)c2ncn([C@@H]3O[C@H](COP(=O)(O)CP(=O)(O)O)[C@@H](O)[C@H]3O)c2n1 | 116 nM | 15.5 nM | 15.4 nM |  |  |  |  |  | Ratio Ki [4]: 7.5 |
| Nc1nc(N2CCNCC2)nc2c1ncn2[C@@H]1O[C@H](COP(=O)(O)CP(=O)(O)O)[C@@H](O)[C@H]1O | 2290 nM | 184 nM | 238 nM |  |  |  |  |  | Ratio Ki [4]: 12.5 |
| Nc1ncnc2c1ncn2[C@@H]1O[C@H](COP(=O)(O)CP(=O)(O)O)[C@@H](O)[C@H]1O [PHOSPHOMETHYLPHOSPHONIC ACID ADENOSYL ESTER] | 197 nM |  | 207 nM | Active | Active |  |  |  | metabolised at 5 h, 200 µM [6]: ≤ 50%; metabolised at 0.5 h, 200 µM [8]: 100% |
| Nc1nc(I)nc2c1ncn2[C@@H]1O[C@H](COP(=O)(O)CP(=O)(O)O)[C@@H](O)[C@H]1O | 15.1 nM | 3.59 nM | 3.33 nM |  |  | inactive | inactive | inactive | metabolised at 5 h, 200 µM [6]: < 25%; metabolised at 2 h, 200 µM [10]: < 40%; remaining at 2 h, 200 µM [12]: 100% |
| Nc1nc(Cl)c2ncn([C@@H]3O[C@H](COP(=O)(O)CP(=O)(O)O)[C@@H](O)[C@H]3O)c2n1 | 268 nM | 23.6 nM | 32.2 nM | inactive | inactive | inactive | inactive | inactive | Ratio Ki [4]: 6.3 |
| Nc1nc(N)c2ncn([C@@H]3O[C@H](COP(=O)(O)CP(=O)(O)O)[C@@H](O)[C@H]3O)c2n1 | 90.6 nM | 38.8 nM | 35.7 nM |  |  |  |  |  |  |
| C=CCSc1nc(N)c2ncn([C@@H]3O[C@H](COP(=O)(O)CP(=O)(O)O)[C@@H](O)[C@H]3O)c2n1 | 65.7 nM | 61.9 nM | 65.4 nM |  |  |  |  |  |  |
| Nc1nc(SCCC2CCCCC2)nc2c1ncn2[C@@H]1O[C@H](COP(=O)(O)CP(=O)(O)O)[C@@H](O)[C@H]1O | 56.6 nM | 46.9 nM | 49.1 nM | inactive | inactive | inactive | inactive | inactive |  |
| Nc1nc(Cl)nc2c1ncn2[C@@H]1O[C@H](COP(=O)(O)CP(=O)(O)O)[C@@H](O)[C@H]1O | 18.6 nM | 5.93 nM | 4.57 nM | inactive | inactive | inactive | inactive | inactive |  |
| CN(Cc1ccccc1)c1nc(Cl)nc2c1ncn2[C@@H]1O[C@H](COP(=O)(O)CP(=O)(O)O)[C@@H](O)[C@H]1O |  |  |  |  |  |  |  |  | Ki (5'-nucleotidase [13]): 0.746 nM; Ki (5'-nucleotidase [14]): 0.318 nM |
| Nc1ncnc2c1ncn2[C@@H]1O[C@H](COP(=O)(O)OP(=O)(O)O)[C@@H](O)[C@H]1O |  |  |  | Active | Active |  |  |  |  |
| Nc1nc(=O)[nH]c2c1ncn2[C@@H]1O[C@H](COP(=O)(O)CP(=O)(O)O)[C@@H](O)[C@H]1O | 326 nM |  |  |  |  |  |  |  |  |
